We go through 10 compounds from ChEMBL document CHEMBL5042558, “Selective Macrocyclic Inhibitors of DYRK1A/B” (ACS Med Chem Lett, 2022).

Data set [1] addresses Dual specificity tyrosine-phosphorylation-regulated kinase 1B (Homo sapiens, UniProt Q9Y463). Kind of data set: Inhibition of DYRK1B (unknown origin) measured after 6 hrs in presence of ATP by Z'-LYTE assay.
Data set [2] concerns CAL-27. Kind of data set: Induction of apoptosis in human CAL-27 cells assessed as BCL-xL level at 1 uM after 24 hrs by Immunoblot analysis relative to control. Type of data set: functional.
The subject of data set [3] is CAL-27. As to the kind of experiment: Induction of apoptosis in human CAL-27 cells assessed as PARP level at 10 uM after 24 hrs by Immunoblot analysis relative to control. Type of data set: functional. In general terms: In western blotting, separated proteins are transferred to a membrane and probed.
Data set [4] relates to CAL-27. As to the kind of experiment: Induction of apoptosis in human CAL-27 cells assessed as BCL-xL level at 10 uM after 24 hrs by Immunoblot analysis relative to control. Type of data set: functional.
For data set [5], the system named is CAL-27. Kind of data set: Induction of apoptosis in human CAL-27 cells assessed as increase in cleaved-PARP level at 1 uM after 24 hrs by Immunoblot analysis relative to control. In kind it is functional.
The subject of data set [6] is CAL-27. As to the kind of experiment: Induction of apoptosis in human CAL-27 cells assessed as PARP level at 1 uM after 24 hrs by Immunoblot analysis relative to control. Type of data set: functional.
Data set [7] deals with CAL-27. Kind of data set: Induction of apoptosis in human CAL-27 cells assessed as increase in cleaved-PARP level at 10 uM after 24 hrs by Immunoblot analysis relative to control. In kind it is functional.
Data set [8] can be described thus: Clearance in C57BL/6 mouse at 5 mg/kg, iv measured upto 8 hrs by LC-MS/MS analysis. Type of data set: ADME, organism-based. As to conditions: in vivo.
The next data set relates to HEK-293T. Kind of data set: Antiproliferative activity against human HEK293T cells assessed as reduction in cell viability at 10 uM measured after 72 hrs by Celltiter-Glo luminescent assay. In kind it is toxicity, cell-based. In general terms: ATP-based viability assays read luminescence as a measure of living cells.
A short description of data set [9]: Half life in C57BL/6 mouse at 5 mg/kg, iv measured upto 8 hrs by LC-MS/MS analysis. Type of data set: ADME, organism-based. Particulars: in vivo.
For data set [10], the target named is Receptor-type tyrosine-protein kinase FLT3 (Homo sapiens, UniProt P36888). Kind of data set: Inhibition of FLT3 (unknown origin) at 1 uM by kinome scan method.
Sequence of Receptor-type tyrosine-protein kinase FLT3 (P36888 whole entry): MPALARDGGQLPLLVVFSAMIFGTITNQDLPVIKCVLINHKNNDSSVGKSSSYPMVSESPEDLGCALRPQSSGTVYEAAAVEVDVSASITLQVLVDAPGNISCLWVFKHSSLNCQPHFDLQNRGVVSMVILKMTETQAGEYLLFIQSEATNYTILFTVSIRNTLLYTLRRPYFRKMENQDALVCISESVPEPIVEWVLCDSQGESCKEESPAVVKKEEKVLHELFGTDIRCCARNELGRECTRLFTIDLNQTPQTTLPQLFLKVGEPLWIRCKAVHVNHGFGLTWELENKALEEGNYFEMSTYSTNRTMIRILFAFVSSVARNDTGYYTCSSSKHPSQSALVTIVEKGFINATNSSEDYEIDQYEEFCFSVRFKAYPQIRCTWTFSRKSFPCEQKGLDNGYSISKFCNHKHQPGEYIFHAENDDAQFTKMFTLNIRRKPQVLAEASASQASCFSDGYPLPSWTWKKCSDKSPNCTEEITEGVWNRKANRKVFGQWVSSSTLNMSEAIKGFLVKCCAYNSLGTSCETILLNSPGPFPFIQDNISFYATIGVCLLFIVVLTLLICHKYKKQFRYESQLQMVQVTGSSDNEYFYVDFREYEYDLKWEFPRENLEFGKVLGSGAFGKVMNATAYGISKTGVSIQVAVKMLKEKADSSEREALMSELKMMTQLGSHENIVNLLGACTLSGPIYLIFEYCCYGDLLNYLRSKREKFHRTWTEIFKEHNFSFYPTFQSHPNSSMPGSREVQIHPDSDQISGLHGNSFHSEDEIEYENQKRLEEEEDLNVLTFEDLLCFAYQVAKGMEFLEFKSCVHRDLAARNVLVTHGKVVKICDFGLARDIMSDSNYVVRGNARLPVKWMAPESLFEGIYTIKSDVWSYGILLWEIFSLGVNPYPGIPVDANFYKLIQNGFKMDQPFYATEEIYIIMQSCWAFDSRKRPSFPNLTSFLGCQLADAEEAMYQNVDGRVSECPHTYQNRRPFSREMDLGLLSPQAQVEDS
Data set [11] in a line: Cmax in C57BL/6 mouse at 10 mg/kg, po measured upto 8 hrs by LC-MS/MS analysis. In kind it is ADME, organism-based. Further details: route oral, dose 10 mg/kg, time <=8. Particulars: in vivo.
The nature of data set [12]: Oral bioavailability in C57BL/6 mouse at 10 mg/kg measured upto 8 hrs by LC-MS/MS analysis. In kind it is ADME, organism-based. Particulars: mouse, in vivo, 10 mg/kg, 8 h.
A short description of data set [13]: AUC (0-infinity) in C57BL/6 mouse at 10 mg/kg, po measured upto 8 hrs by LC-MS/MS analysis. As to conditions: mouse, in vivo, 8 h. Further details: route oral, dose 10 mg/kg, time <=8. Type of data set: ADME, organism-based.
The target in data set [14] is Myosin light chain kinase, smooth muscle (Homo sapiens, UniProt Q15746). As to the kind of experiment: Inhibition of MYLK (unknown origin) at 1 uM by kinome scan method.
Data set [15] in a line: Half life in C57BL/6 mouse at 10 mg/kg, po measured upto 8 hrs by LC-MS/MS analysis. In kind it is ADME, organism-based. As to conditions: in vivo.
Data set [16] is described as follows: AUC (0-infinity) in C57BL/6 mouse at 5 mg/kg, iv measured upto 8 hrs by LC-MS/MS analysis. Further details: route intravenous, dose 5 mg/kg, time <=8. Type of data set: ADME, organism-based. Particulars: in vivo.
Data set [17] deals with CAL-27. As to the kind of experiment: Induction of apoptosis in human CAL-27 cells assessed as decrease in FOXO3A phosphorylation at serine 253 residue at 10 uM after 24 hrs by Immunoblot analysis relative to control. In kind it is functional. Further details: scale not given: the % may be the effect or the level left.
The next data set deals with FaDu. Kind of data set: Antiproliferative activity against human FaDu cells assessed as reduction in cell viability at 10 uM measured after 72 hrs by Celltiter-Glo luminescent assay. Type of data set: functional.
Data set [18] deals with CAL-27. As to the kind of experiment: Induction of apoptosis in human CAL-27 cells assessed as decrease in AKT phosphorylation at S473 residue at 1 uM after 24 hrs by Immunoblot analysis relative to control. In kind it is functional. Further details: scale not given: the % may be the effect or the level left.
Data set [19] has as its system CAL-27. As to the kind of experiment: Induction of apoptosis in human CAL-27 cells assessed as decrease in FOXO3A phosphorylation at serine 253 residue at 0.5 uM after 24 hrs by Immunoblot analysis relative to control. In kind it is functional. Further details: scale not given: the % may be the effect or the level left.
The test system of data set [20] is CAL-27. Kind of data set: Induction of apoptosis in human CAL-27 cells assessed as decrease in AKT phosphorylation at S473 residue at 5 uM after 24 hrs by Immunoblot analysis relative to control. In kind it is functional. Further details: scale not given: the % may be the effect or the level left.
Data set [21] has as its target Cyclin-dependent kinase 8 (Homo sapiens) (UniProt P49336). As to the kind of experiment: Inhibition of CDK8 (unknown origin) in human CAL-27 cells measured after 6 hrs by select screen kinase assay. In kind it is cell-based. A digest of the protocol:
(§1)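 Cellular kinase profiling by KiNativ in CAL27 head and neck squamous carcinoma cells. Cells were treated with compound at 1 μM for 6 h, then kinase engagement was profiled across the kinome by KiNativ.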

In data set [22] the test system is CAL-27. Kind of data set: Induction of apoptosis in human CAL-27 cells assessed as decrease in FOXO3A phosphorylation at serine 253 residue at 1 uM after 24 hrs by Immunoblot analysis relative to control. In kind it is functional. Further details: scale not given: the % may be the effect or the level left.
The target of data set [23] is Cyclin-dependent kinase 19 (Homo sapiens) (UniProt Q9BWU1). As to the kind of experiment: Inhibition of […] (unknown origin) in human CAL-27 cells measured after 6 hrs by select screen kinase assay. Type of data set: cell-based. A digest of the protocol:
as §1

Data set [24] concerns CAL-27. As to the kind of experiment: Induction of apoptosis in human CAL-27 cells assessed as decrease in AKT phosphorylation at S473 residue at 10 uM after 24 hrs by Immunoblot analysis relative to control. In kind it is functional. Further details: scale not given: the % may be the effect or the level left.
For data set [25], the system named is CAL-27. Kind of data set: Induction of apoptosis in human CAL-27 cells assessed as decrease in AKT phosphorylation at S473 residue at 0.5 uM after 24 hrs by Immunoblot analysis relative to control. Type of data set: functional. Further details: scale not given: the % may be the effect or the level left.
Data set [26] has as its system CAL-27. Kind of data set: Induction of apoptosis in human CAL-27 cells assessed as decrease in FOXO3A phosphorylation at serine 253 residue at 5 uM after 24 hrs by Immunoblot analysis relative to control. Type of data set: functional. Further details: scale not given: the % may be the effect or the level left.
Data set [27] deals with CAL-27. Kind of data set: Antiproliferative activity against human CAL-27 cells assessed as reduction in cell viability at 10 uM measured after 72 hrs by Celltiter-Glo luminescent assay. Type of data set: functional.
Data set [28] addresses Serine/threonine-protein kinase ATR (Homo sapiens) (UniProt Q13535). Kind of data set: Inhibition of ATR (unknown origin) in human CAL-27 cells measured after 6 hrs by select screen kinase assay. Type of data set: cell-based.

The source made the active and inactive calls. The rule behind the calls is not given here.

The term IC50 denotes the concentration at which inhibition is half-maximal. Broadly, the clearance is a measure of how efficiently the substance is removed, as volume per time. For orientation: half-life means how long it takes for the measured level to halve. The Cmax is the highest concentration seen after dosing. By AUC is commonly meant the area under the concentration-time curve, a measure of exposure.

Sequence of Dual specificity tyrosine-phosphorylation-regulated kinase 1B (Q9Y463 whole entry): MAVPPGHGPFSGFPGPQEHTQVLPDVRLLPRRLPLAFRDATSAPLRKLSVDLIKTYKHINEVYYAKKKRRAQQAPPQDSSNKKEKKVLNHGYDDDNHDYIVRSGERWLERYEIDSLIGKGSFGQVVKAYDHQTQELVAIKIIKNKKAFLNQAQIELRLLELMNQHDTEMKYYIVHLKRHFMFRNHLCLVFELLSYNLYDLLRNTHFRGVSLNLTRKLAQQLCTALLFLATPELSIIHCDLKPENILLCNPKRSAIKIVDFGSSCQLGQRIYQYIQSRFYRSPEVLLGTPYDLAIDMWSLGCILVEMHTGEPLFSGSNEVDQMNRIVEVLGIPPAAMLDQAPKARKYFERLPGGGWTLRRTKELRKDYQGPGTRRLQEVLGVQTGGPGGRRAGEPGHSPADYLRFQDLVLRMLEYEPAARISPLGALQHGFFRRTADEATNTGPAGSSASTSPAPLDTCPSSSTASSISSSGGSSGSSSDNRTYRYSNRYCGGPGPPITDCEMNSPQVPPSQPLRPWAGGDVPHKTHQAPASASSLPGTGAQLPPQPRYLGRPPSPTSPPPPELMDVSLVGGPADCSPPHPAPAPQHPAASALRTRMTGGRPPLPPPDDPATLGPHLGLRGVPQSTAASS
Sequence of Serine/threonine-protein kinase ATR (Homo sapiens) (Q13535 whole entry, looked up): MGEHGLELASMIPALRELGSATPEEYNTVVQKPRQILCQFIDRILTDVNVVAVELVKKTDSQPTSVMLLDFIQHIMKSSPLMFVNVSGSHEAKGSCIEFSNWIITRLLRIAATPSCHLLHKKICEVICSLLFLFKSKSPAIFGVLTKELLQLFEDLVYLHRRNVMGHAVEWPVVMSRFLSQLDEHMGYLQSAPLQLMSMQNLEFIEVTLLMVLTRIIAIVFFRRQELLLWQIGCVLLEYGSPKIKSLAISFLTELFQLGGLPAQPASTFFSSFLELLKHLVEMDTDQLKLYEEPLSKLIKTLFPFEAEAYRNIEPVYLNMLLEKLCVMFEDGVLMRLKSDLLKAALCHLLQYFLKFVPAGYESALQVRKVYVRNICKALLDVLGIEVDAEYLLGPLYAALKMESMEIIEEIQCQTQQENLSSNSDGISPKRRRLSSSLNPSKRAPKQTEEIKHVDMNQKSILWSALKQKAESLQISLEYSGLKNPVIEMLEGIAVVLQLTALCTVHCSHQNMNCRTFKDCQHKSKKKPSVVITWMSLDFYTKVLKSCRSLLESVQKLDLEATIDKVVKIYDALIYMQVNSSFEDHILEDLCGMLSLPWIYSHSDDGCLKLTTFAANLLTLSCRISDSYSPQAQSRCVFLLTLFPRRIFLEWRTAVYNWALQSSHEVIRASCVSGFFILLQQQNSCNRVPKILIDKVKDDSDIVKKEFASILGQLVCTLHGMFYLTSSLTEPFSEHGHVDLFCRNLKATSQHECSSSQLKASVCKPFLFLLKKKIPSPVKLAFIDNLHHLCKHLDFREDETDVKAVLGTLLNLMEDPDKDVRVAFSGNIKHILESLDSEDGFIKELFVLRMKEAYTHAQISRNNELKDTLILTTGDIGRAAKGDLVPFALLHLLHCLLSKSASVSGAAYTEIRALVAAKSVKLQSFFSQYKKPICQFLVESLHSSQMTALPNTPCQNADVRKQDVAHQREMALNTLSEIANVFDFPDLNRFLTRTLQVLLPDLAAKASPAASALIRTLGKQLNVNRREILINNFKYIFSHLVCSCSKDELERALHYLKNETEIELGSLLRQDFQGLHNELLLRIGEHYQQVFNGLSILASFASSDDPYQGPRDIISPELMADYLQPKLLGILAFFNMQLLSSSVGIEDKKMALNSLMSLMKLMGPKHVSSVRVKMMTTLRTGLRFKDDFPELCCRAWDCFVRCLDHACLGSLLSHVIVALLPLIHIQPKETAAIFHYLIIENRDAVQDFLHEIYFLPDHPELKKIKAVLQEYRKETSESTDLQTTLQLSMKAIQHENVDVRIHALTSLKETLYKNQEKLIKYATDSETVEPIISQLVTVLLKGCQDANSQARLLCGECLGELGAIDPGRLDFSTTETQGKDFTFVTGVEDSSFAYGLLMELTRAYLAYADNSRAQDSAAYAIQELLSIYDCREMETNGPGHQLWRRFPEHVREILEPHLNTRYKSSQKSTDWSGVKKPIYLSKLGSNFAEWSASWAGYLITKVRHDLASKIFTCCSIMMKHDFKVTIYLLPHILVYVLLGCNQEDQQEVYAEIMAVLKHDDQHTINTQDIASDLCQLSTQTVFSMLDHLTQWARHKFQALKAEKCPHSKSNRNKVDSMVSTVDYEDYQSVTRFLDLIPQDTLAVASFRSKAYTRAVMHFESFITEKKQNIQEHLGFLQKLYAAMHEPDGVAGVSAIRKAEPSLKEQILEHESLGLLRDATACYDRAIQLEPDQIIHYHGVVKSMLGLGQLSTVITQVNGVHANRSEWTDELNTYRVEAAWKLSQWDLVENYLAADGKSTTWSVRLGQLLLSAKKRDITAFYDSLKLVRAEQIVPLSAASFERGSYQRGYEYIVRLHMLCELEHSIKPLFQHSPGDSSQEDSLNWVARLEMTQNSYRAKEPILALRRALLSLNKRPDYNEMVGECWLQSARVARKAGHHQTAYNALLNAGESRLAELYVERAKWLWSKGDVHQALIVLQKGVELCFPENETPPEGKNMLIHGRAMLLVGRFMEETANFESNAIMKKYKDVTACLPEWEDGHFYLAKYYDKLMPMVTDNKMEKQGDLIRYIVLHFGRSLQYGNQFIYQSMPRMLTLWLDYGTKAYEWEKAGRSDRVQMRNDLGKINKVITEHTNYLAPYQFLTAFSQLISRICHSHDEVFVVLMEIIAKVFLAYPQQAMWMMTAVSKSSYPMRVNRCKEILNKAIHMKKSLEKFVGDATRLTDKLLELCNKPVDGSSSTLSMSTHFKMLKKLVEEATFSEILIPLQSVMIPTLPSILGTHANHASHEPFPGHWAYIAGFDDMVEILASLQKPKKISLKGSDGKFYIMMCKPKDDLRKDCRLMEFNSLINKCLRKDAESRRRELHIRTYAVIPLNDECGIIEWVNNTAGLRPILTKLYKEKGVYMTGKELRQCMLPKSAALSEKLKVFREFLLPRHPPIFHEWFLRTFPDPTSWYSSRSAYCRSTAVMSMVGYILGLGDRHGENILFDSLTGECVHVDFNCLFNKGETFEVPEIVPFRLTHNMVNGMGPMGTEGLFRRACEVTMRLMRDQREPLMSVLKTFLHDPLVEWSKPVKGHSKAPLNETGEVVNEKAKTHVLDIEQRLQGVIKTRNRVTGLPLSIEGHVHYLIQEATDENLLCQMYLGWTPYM
Sequence of Cyclin-dependent kinase 19 (Homo sapiens) (Q9BWU1 whole entry): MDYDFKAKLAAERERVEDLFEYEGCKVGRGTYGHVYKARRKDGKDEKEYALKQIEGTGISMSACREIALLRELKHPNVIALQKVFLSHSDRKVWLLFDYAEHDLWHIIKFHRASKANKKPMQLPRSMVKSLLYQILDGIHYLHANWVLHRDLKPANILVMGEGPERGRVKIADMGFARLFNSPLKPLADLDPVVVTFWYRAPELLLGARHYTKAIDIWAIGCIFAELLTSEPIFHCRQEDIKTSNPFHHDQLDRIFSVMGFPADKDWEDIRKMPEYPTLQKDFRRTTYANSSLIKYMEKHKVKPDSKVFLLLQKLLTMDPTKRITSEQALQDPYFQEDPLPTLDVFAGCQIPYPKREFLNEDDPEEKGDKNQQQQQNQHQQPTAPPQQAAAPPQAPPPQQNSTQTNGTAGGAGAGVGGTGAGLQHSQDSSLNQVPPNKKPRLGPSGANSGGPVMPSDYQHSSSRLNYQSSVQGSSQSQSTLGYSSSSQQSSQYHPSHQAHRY

For `CN1Cc2nn(C)c(C#N)c2-c2cnc3[nH]cc(c3n2)-c2cn(nc2C(F)(F)F)CCCC1=O`, the IC50 in data set [1] came to 18 nM.

`CN1Cc2nn(C)c(C#N)c2-c2cc3c(c[nH]c3nn2)-c2cn(nc2C(F)(F)F)CCCC1=O`: in data set [1], the half-maximal inhibitory concentration (IC50) stood at 3050 nM.

`COc1c2c(nn1C)CN(C(C)C)C(=O)CCCn1cc(c(C(F)(F)F)n1)-c1c(C)[nH]c3ncc-2cc13`: the Activity in the data set with CAL-27 [2] came to 79%; in the data set with CAL-27 [3], 117%; in the data set on CAL-27 [4], 61%; in the data set on CAL-27 [5], 119%; with CAL-27 [6], 113%; in the data set on CAL-27 [7] it was 145%.

Consider `COc1c2c(nn1C)CN(C(C)C)C(=O)CCCn1cc(c(C(F)(F)F)n1)-c1c[nH]c3ncc-2cc13`, for which the Activity in the data set on CAL-27 [2] was determined as 130%; with CAL-27 [3], 112%; in the data set on CAL-27 [4] it was 84%; in the data set on CAL-27 [5], 140%; with CAL-27 [6], 110%; with CAL-27 [7], 538%.

`Cc1[nH]c2ncc3cc2c1-c1cn(nc1C(F)(F)F)CCCC(=O)N(C)Cc1nn(C)c(C#N)c1-3`: the Activity in the data set on CAL-27 [2] is given as 103%; in the data set with CAL-27 [3] it was 134%; in the data set with CAL-27 [4] it was 105%; in the data set on CAL-27 [5] it was 133%; in the data set with CAL-27 [6], 120%; in the data set on CAL-27 [7], 190%.

In [8], `CN1Cc2nn(C)c(C#N)c2-c2cnc3[nH]cc(c3c2)-c2cn(nc2C(F)(F)F)CCCC1=O` registered a clearance of 167 mL/min/kg. Further, in the data set on HEK-293T, the Activity entry is recorded as “Non-Toxic”. The half-life is 0.3 h in data set [9] and 2 h in data set [15]. Moreover, the IC50 was found to be 354 nM in data set [10] and 334 nM in [14]. In [11], this compound yielded a Cmax of 11.6 µM. In data set [12], this compound registered an F of 1.1%. The AUC in data set [13] was determined as 23.6 ng·h/mL; in [16], 504.9 ng·h/mL.

On to `COc1ccc2c(c1)[nH]c1c(C)nccc12` [HARMINE], for which the Activity in the data set with CAL-27 [2] is listed as 92%; in the data set with CAL-27 [17] it was 90%; in the data set with HEK-293T, “Active”; in the data set with CAL-27 [18] it was 93%; with CAL-27 [3], 141%; in the data set on CAL-27 [19], 82%. In addition, the Activity in the data set with CAL-27 [4] is 93%; in the data set on CAL-27 [20] it was 133%; in the data set with CAL-27 [5], 139%; in the data set on CAL-27 [22], 107%; with CAL-27 [6], 113%; in the data set with CAL-27 [7], 210%. Also, the results for the Activity in the data set on CAL-27 [24], in the data set on CAL-27 [25] and with CAL-27 [26] were 143%, 64% and 110%, respectively. In addition, the result in the data set with FaDu was inactive. Also, the inhibition entry in data set [21] and in data set [23] was “Active” in each case.

Consider `O=C(O)c1ccc2c(c1)nc(Nc1cccc(Cl)c1)c1ccncc12` [SILMITASERTIB], for which the Activity in the data set with CAL-27 [2] is listed as 80%; with CAL-27 [17], 150%; in the data set on HEK-293T it was “Active”; with FaDu, 75%; with CAL-27 [27], 80%; in the data set on CAL-27 [18], 53%. Further, the Activity in the data set on CAL-27 [3] was determined as 137%; in the data set with CAL-27 [19] it was 103%; in the data set on CAL-27 [4], 103%; in the data set on CAL-27 [20], 85%; in the data set with CAL-27 [5], 201%; in the data set on CAL-27 [22], 150%. For the same compound, the Activity came out at 127% in the data set with CAL-27 [6]; 871% in the data set with CAL-27 [7]; 85% in the data set on CAL-27 [24]; 54% in the data set with CAL-27 [25]; 139% with CAL-27 [26]. In addition, the inhibition result in [28] was “Active”.

`CN1Cc2nn(C)c(C#N)c2-c2cnc3[nH]nc(c3c2)-c2cn(nc2C(F)(F)F)CCCC1=O`: the IC50 in data set [1] amounted to 929 nM.

Turning to `CN1Cc2nn(C)cc2-c2cnc3[nH]cc(c3c2)-c2cnn(c2)CCCCC1=O`, the IC50 in data set [1] was found to be 150 nM.
